Laboratory results as given in ChEMBL document CHEMBL4689842, “EUbOPEN Chemogenomics Library wave 1” (2021).

Test system: HEK-293T
Assay: Multiplex assay against HEK293T;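 as to Population Tubulin-Different-Phenotype (%): share of the cells with healthy nuclei that show this phenotype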
Format: toxicity, cell-based
Settings: human
Summary of the method: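 Per cents of healthy-nucleus cells form the tubulin, mitochondrial-mass and membrane-permeability phenotype values. Live cells were stained at seeding with Hoechst33342, BioTracker Green Microtubule Cytoskeleton Dye, MitoTracker Red and Annexin V Alexa Fluor 680. After compound addition they were imaged on a CQ1 microscope at 37°C and 5% CO2, and CellPathfinder machine-learning gating split them into Hoechst high-intensity objects or normal cells, normal cells into healthy, pyknosed or fragmented nuclei, and pyknosed cells into mitotic or apoptotic.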

[1] = 12 h, 1 µM, compound concentration 1 uM, replicate 1
[2] = 12 h, 1 µM, compound concentration 1 uM, replicate 2
[3] = 12 h, 10 µM, compound concentration 10 uM, replicate 1
[4] = 12 h, 10 µM, compound concentration 10 uM, replicate 2
[5] = 24 h, 1 µM, compound concentration 1 uM, replicate 1
[6] = 24 h, 1 µM, compound concentration 1 uM, replicate 2
[7] = 24 h, 10 µM, compound concentration 10 uM, replicate 1
[8] = 24 h, 10 µM, compound concentration 10 uM, replicate 2
[9] = 48 h, 1 µM, compound concentration 1 uM, replicate 1
[10] = 48 h, 1 µM, compound concentration 1 uM, replicate 2
[11] = 48 h, 10 µM, compound concentration 10 uM, replicate 1
[12] = 48 h, 10 µM, compound concentration 10 uM, replicate 2

For `CC(C)NCC(O)COc1ccc(CCOCC2CC2)cc1.Cl` (stereo not given) [BETAXOLOL HYDROCHLORIDE], the “Population Apoptotic (%)” value [1] was 43%, the “Population Fragmented Nuclei (%)” value [1] was 7% and the “Population Healthy Nuclei (%)” value [1] was 49%. For the same compound, the “Population Hoechst High Intensity Objects (%)” value [1] was 10%, the “Population Membrane Permeable-Phenotype (%)” value [1] was 3% and the “Population Mitochondria Different-Phenotype (%)” value [1] was 82%. The “Population Mitotic Cells (%)” value [1] was 56%, the “Population Normal (%)” value [1] was 89% and the “Population Pyknosed Nuclei (%)” value [1] was 43%. The “Population Tubulin-Different-Phenotype (%)” value [1] was 56%, the “Total Cell Count” value [1] was 343 and the “Population Apoptotic (%)” value [2] was 12%. The “Population Fragmented Nuclei (%)” value [2] was 6%, the “Population Healthy Nuclei (%)” value [2] was 43% and the “Population Hoechst High Intensity Objects (%)” value [2] was 1%. The “Population Membrane Permeable-Phenotype (%)” value [2] was 8%, the “Population Mitochondria Different-Phenotype (%)” value [2] was 14% and the “Population Mitotic Cells (%)” value [2] was 87%. The “Population Normal (%)” value [2] was 98%, the “Population Pyknosed Nuclei (%)” value [2] was 50% and the “Population Tubulin-Different-Phenotype (%)” value [2] was 19%. For the same compound, the “Total Cell Count” value [2] was 227, the “Population Apoptotic (%)” value [3] was 55% and the “Population Fragmented Nuclei (%)” value [3] was 9%. The “Population Hoechst High Intensity Objects (%)” value [3] was 13%, the “Population Membrane Permeable-Phenotype (%)” value [3] was 1% and the “Population Mitochondria Different-Phenotype (%)” value [3] was 100%. The “Population Mitotic Cells (%)” value [3] was 44%, the “Population Normal (%)” value [3] was 86% and the “Population Pyknosed Nuclei (%)” value [3] was 59%. The “Population Tubulin-Different-Phenotype (%)” value [3] was 95%, the “Total Cell Count” value [3] was 247 and the “Population Apoptotic (%)” value [4] was 36%. The “Population Fragmented Nuclei (%)” value [4] was 3%, the “Population Healthy Nuclei (%)” value [4] was 30% and the “Population Hoechst High Intensity Objects (%)” value [4] was 2%. The “Population Membrane Permeable-Phenotype (%)” value [4] was 6%, the “Population Mitochondria Different-Phenotype (%)” value [4] was 71% and the “Population Mitotic Cells (%)” value [4] was 63%. The “Population Normal (%)” value [4] was 97%, the “Population Pyknosed Nuclei (%)” value [4] was 65% and the “Population Tubulin-Different-Phenotype (%)” value [4] was 77%. For the same compound, the “Total Cell Count” value [4] was 259, the “Population Apoptotic (%)” value [5] was 45% and the “Population Fragmented Nuclei (%)” value [5] was 6%. The “Population Healthy Nuclei (%)” value [5] was 60%, the “Population Hoechst High Intensity Objects (%)” value [5] was 7% and the “Population Membrane Permeable-Phenotype (%)” value [5] was 2%. The “Population Mitochondria Different-Phenotype (%)” value [5] was 65%, the “Population Mitotic Cells (%)” value [5] was 54% and the “Population Normal (%)” value [5] was 92%. The “Population Pyknosed Nuclei (%)” value [5] was 33%, the “Population Tubulin-Different-Phenotype (%)” value [5] was 37% and the “Total Cell Count” value [5] was 403. For the same compound, the “Population Apoptotic (%)” value [6] was 10%, the “Population Healthy Nuclei (%)” value [6] was 64% and the “Population Hoechst High Intensity Objects (%)” value [6] was 1%. The “Population Membrane Permeable-Phenotype (%)” value [6] was 7%, the “Population Mitochondria Different-Phenotype (%)” value [6] was 22% and the “Population Mitotic Cells (%)” value [6] was 89%. For the same compound, the “Population Normal (%)” value [6] was 98%, the “Population Pyknosed Nuclei (%)” value [6] was 29% and the “Population Tubulin-Different-Phenotype (%)” value [6] was 32%. The “Total Cell Count” value [6] was 314, the “Population Apoptotic (%)” value [7] was 69% and the “Population Fragmented Nuclei (%)” value [7] was 11%. For the same compound, the “Population Healthy Nuclei (%)” value [7] was 32%, the “Population Hoechst High Intensity Objects (%)” value [7] was 15% and the “Population Membrane Permeable-Phenotype (%)” value [7] was 4%. For the same compound, the “Population Mitochondria Different-Phenotype (%)” value [7] was 98%, the “Population Mitotic Cells (%)” value [7] was 30% and the “Population Normal (%)” value [7] was 84%. The “Population Pyknosed Nuclei (%)” value [7] was 55%, the “Population Tubulin-Different-Phenotype (%)” value [7] was 80% and the “Total Cell Count” value [7] was 258. The “Population Apoptotic (%)” value [8] was 47%, the “Population Fragmented Nuclei (%)” value [8] was 2% and the “Population Healthy Nuclei (%)” value [8] was 50%. The “Population Hoechst High Intensity Objects (%)” value [8] was 5%, the “Population Membrane Permeable-Phenotype (%)” value [8] was 3% and the “Population Mitochondria Different-Phenotype (%)” value [8] was 80%. For the same compound, the “Population Mitotic Cells (%)” value [8] was 52%, the “Population Normal (%)” value [8] was 94% and the “Population Pyknosed Nuclei (%)” value [8] was 46%. For the same compound, the “Population Tubulin-Different-Phenotype (%)” value [8] was 82%, the “Total Cell Count” value [8] was 321 and the “Population Apoptotic (%)” value [9] was 28%. For the same compound, the “Population Fragmented Nuclei (%)” value [9] was 8%, the “Population Healthy Nuclei (%)” value [9] was 79% and the “Population Hoechst High Intensity Objects (%)” value [9] was 5%. For the same compound, the “Population Membrane Permeable-Phenotype (%)” value [9] was 1%, the “Population Mitochondria Different-Phenotype (%)” value [9] was 28% and the “Population Mitotic Cells (%)” value [9] was 71%. For the same compound, the “Population Normal (%)” value [9] was 94%, the “Population Pyknosed Nuclei (%)” value [9] was 12% and the “Population Tubulin-Different-Phenotype (%)” value [9] was 31%. For the same compound, the “Total Cell Count” value [9] was 701, the “Population Apoptotic (%)” value [10] was 11% and the “Population Fragmented Nuclei (%)” value [10] was 6%. The “Population Healthy Nuclei (%)” value [10] was 81%, the “Population Hoechst High Intensity Objects (%)” value [10] was 3% and the “Population Membrane Permeable-Phenotype (%)” value [10] was 4%. The “Population Mitochondria Different-Phenotype (%)” value [10] was 6%, the “Population Mitotic Cells (%)” value [10] was 88% and the “Population Normal (%)” value [10] was 97%. The “Population Pyknosed Nuclei (%)” value [10] was 11%, the “Population Tubulin-Different-Phenotype (%)” value [10] was 22% and the “Total Cell Count” value [10] was 601. The “Population Apoptotic (%)” value [11] was 67%, the “Population Fragmented Nuclei (%)” value [11] was 14% and the “Population Healthy Nuclei (%)” value [11] was 48%. The “Population Hoechst High Intensity Objects (%)” value [11] was 14%, the “Population Membrane Permeable-Phenotype (%)” value [11] was 0% and the “Population Mitochondria Different-Phenotype (%)” value [11] was 84%. The “Population Mitotic Cells (%)” value [11] was 32%, the “Population Normal (%)” value [11] was 85% and the “Population Pyknosed Nuclei (%)” value [11] was 36%. The “Population Tubulin-Different-Phenotype (%)” value [11] was 61%, the “Total Cell Count” value [11] was 288 and the “Population Apoptotic (%)” value [12] was 40%. For the same compound, the “Population Fragmented Nuclei (%)” value [12] was 4%, the “Population Healthy Nuclei (%)” value [12] was 72% and the “Population Hoechst High Intensity Objects (%)” value [12] was 4%. The “Population Membrane Permeable-Phenotype (%)” value [12] was 1%, the “Population Mitochondria Different-Phenotype (%)” value [12] was 63% and the “Population Mitotic Cells (%)” value [12] was 59%. For the same compound, the “Population Normal (%)” value [12] was 95%, the “Population Pyknosed Nuclei (%)” value [12] was 23% and the “Population Tubulin-Different-Phenotype (%)” value [12] was 77%. For the same compound, the “Total Cell Count” value [12] was 435.
